This passage reports MIC, inhibition and IC50 results from ChEMBL document CHEMBL1143279, “Synthesis, reduction potentials, and antitubercular activity of ring A/B analogues of the bioreductive drug (6S)-2-nitro-6-{[4-(trifluoromethoxy)benzyl]oxy}-6,7-dihydro-5H-imidazo[2,1-b][1,3]oxazine (PA-824)” (J Med Chem, 2009).

Experiment [1] relates to Mycobacterium tuberculosis. In words: Antimicrobial activity against Mycobacterium tuberculosis after 8 days in aerobic condition by alamar blue assay. The experiment is classed as functional. The conditions noted are these: 192 h. In a few lines: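 Replicating M. tb was tested in an 8-day microplate assay. Alamar blue was added on day 7 to measure growth. The MIC was taken as the lowest drug concentration giving >90% inhibition.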
In general terms: Resazurin is reduced to fluorescent resorufin, in cell work by metabolically active cells.

The test system of experiment [2] is Mycobacterium tuberculosis. The experiment is described as follows: Antimicrobial activity against Mycobacterium tuberculosis assessed as growth inhibition at 100 uM after 8 days under aerobic condition by alamar blue assay. To be noted: 192 h. In kind it is functional.
Experiment [3] relates to Mycobacterium tuberculosis. In words: Antimicrobial activity against Mycobacterium tuberculosis after 11 days under anaerobic condition by luminescence-based low oxygen recovery assay. The conditions noted are these: 264 h. In kind it is functional.
Experiment [4] deals with Mycobacterium tuberculosis. In words: Antimicrobial activity against Mycobacterium tuberculosis assessed as growth inhibition at 100 uM after 11 days under anaerobic condition by luminescence-based low oxygen recovery assay. In kind it is functional. The conditions noted are these: 264 h.
For another experiment, the system named is Vero. The experiment is described as follows: Cytotoxicity against african green monkey Vero cells after 72 hrs. In kind it is cell-based. The conditions noted are these: Chlorocebus sabaeus. In a few lines:
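VERO (CCL-81) monolayers exposed 72 h to 3-fold serial dilutions of compound. Viability read by tetrazolium dye reduction, product absorbance at 490 nm. Untreated cells set 0% inhibition, SDS-lysed cells 100% inhibition.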

≈ marks a conversion by molar mass, not a printed value. A value given as a limit tells only on which side of the number the result lay.

Consider `O=[N+]([O-])c1cn2c(n1)CCC(OCc1ccc(OCc3ccccc3)cc1)C2` (stereo unspecified), for which the MIC in experiment [1] and in experiment [3] was greater than 128 µM each time. Moreover, the inhibition (commonly the relative decrease from the control value, in per cent) at 100 µM in experiment [2] came to 5%; in experiment [4] it was 49%.

Consider `O=[N+]([O-])c1cn2c(n1)OCC(OCc1ccc(OCc3ccccc3)cc1)C2` (stereo unspecified), for which the 50% inhibitory concentration (IC50) – broadly, the concentration that gives 50% inhibition – in the experiment on Vero is greater than 128 µM.

For the compound `O=[N+]([O-])c1cn2c(n1)[S+]([O-])CC(OCc1ccc(OCc3ccccc3)cc1)C2` (stereo unspecified), the MIC in experiment [1] and in experiment [3] was greater than 128 µM throughout. The inhibition at 100 µM in experiment [2] was found to be 23%; in experiment [4] it was 20%. The half-maximal inhibitory concentration (IC50) with Vero was 63 µM.

In the case of `O=[N+]([O-])c1nc2n(n1)C[C@H](OCc1ccc(OC(F)(F)F)cc1)CO2`, the MIC (as a rule, the smallest concentration in the dilution series that meets the test's criterion for growth inhibition) in experiment [1] is greater than 128 µM. The inhibition at 100 µM in experiment [2] was 81%. For the same compound, the half-maximal inhibitory concentration (IC50) in the experiment on Vero is greater than 128 µM.

With `O=[N+]([O-])c1cn2c(n1)SCC(OCc1ccc(OC(F)(F)F)cc1)C2` (stereo unspecified), the MIC in experiment [1] is 1.1 µM (≈ 0.413 µg/mL); in experiment [3] it was 13 µM (≈ 4.88 µg/mL). In the experiment on Vero, this compound came in with an IC50 greater than 128 µM.

Consider `CN1CC(OCc2ccc(OC(F)(F)F)cc2)Cn2nc([N+](=O)[O-])cc21` (stereo unspecified), for which the MIC in experiment [1] and in experiment [3] was greater than 128 µM each time. For the same compound, the inhibition at 100 µM in experiment [2] is 61%; in experiment [4] it was 37%. In the experiment with Vero, this compound had an IC50 greater than 128 µM.

With `O=[N+]([O-])c1cn2c(n1)SCC(OCc1ccc(OCc3ccccc3)cc1)C2` (stereo unspecified), the minimal inhibitory concentration (MIC) in experiment [1] was 1.1 µM (≈ 0.437 µg/mL); in experiment [3] it was 11 µM (≈ 4.37 µg/mL). This compound also had an IC50 in the experiment with Vero greater than 128 µM.

Take `O=[N+]([O-])c1cn2c(n1)OCC(OCc1ccc(OC(F)(F)F)cc1)C2` (stereo unspecified): the IC50 with Vero was greater than 128 µM.

`CN1CC(OCc2ccc(OCc3ccccc3)cc2)Cn2nc([N+](=O)[O-])cc21` (stereo unspecified): the MIC in experiment [1] and in experiment [3] was greater than 128 µM each time. For the same compound, the inhibition at 100 µM stood at 58% in experiment [2] and 3% in experiment [4]. The same compound registered an IC50 in the experiment on Vero greater than 128 µM.

`O=[N+]([O-])c1cn2c(n1)S(=O)(=O)CC(OCc1ccc(OCc3ccccc3)cc1)C2` (stereo unspecified): the MIC in experiment [1] and in experiment [3] was greater than 128 µM each time. For the same compound, the inhibition at 100 µM in experiment [2] is 61%; in experiment [4], 79%. In the experiment with Vero, this compound gave an IC50 greater than 128 µM.

With `O=[N+]([O-])c1cc2n(n1)CC(OCc1ccc(OCc3ccccc3)cc1)CO2` (stereo unspecified), the minimum inhibitory concentration (MIC) in experiment [1] and in experiment [3] was greater than 128 µM throughout. Besides, the inhibition at 100 µM stood at 38% in experiment [2] and 19% in experiment [4]. Half-maximal inhibition in the experiment on Vero (IC50) was put at 82 µM.

`O=[N+]([O-])c1cn2c(n1)S(=O)(=O)CC(OCc1ccc(OC(F)(F)F)cc1)C2` (stereo unspecified): the MIC in experiment [1] was greater than 128 µM; in experiment [3], 89 µM (≈ 36.3 µg/mL). Besides, in experiment [2], the inhibition at 100 µM amounted to 89%. In the experiment with Vero, the IC50 is greater than 128 µM.

As to `O=[N+]([O-])c1cn2c(n1)CCC(OCc1ccc(OC(F)(F)F)cc1)C2` (stereo unspecified), the MIC is 126 µM (≈ 45 µg/mL) in experiment [1] and greater than 128 µM in experiment [3]. In addition, the inhibition at 100 µM in experiment [4] stood at 75%.

As to `O=[N+]([O-])c1cc2n(n1)CC(OCc1ccc(OCc3ccccc3)cc1)CN2` (stereo unspecified), the MIC in experiment [1] and in experiment [3] was greater than 128 µM in each case. Moreover, the inhibition at 100 µM in experiment [2] was 55%; in experiment [4], 41%.

Turning to `O=[N+]([O-])c1cc2n(n1)CC(OCc1ccc(OC(F)(F)F)cc1)CO2` (stereo unspecified), the MIC in experiment [1] is greater than 128 µM. Besides, the inhibition at 100 µM in experiment [2] stood at 89%; in experiment [4], 86%. This compound displayed an IC50 in the experiment on Vero of 88 µM.

Regarding `O=[N+]([O-])c1cn2c(n1)NCC(OCc1ccc(OC(F)(F)F)cc1)C2` (stereo unspecified), the MIC in experiment [1] and in experiment [3] was greater than 128 µM each time. Also, the inhibition at 100 µM in experiment [2] was 63%; in experiment [4], 64%.

As to `O=[N+]([O-])c1nc2n(n1)C[C@@H](OCc1ccc(OC(F)(F)F)cc1)CO2`, the MIC in experiment [1] is greater than 128 µM. Besides, in experiment [2], the inhibition at 100 µM amounted to 84%. In addition, in the experiment on Vero, the IC50 was greater than 128 µM.

`O=[N+]([O-])c1nc2n(n1)C[C@H](OCc1ccc(OCc3ccccc3)cc1)CO2`: in experiment [1], the MIC is greater than 128 µM. Also, the inhibition at 100 µM in experiment [2] came out at 18%.

Regarding `O=[N+]([O-])c1cc2n(n1)CC(OCc1ccc(OC(F)(F)F)cc1)CN2` (stereo unspecified), the MIC in experiment [1] is greater than 128 µM; in experiment [3], 111 µM (≈ 39.8 µg/mL). The inhibition at 100 µM in experiment [2] came to 61%.

For `O=[N+]([O-])c1cn2c(n1)[S+]([O-])CC(OCc1ccc(OC(F)(F)F)cc1)C2` (stereo unspecified), the MIC in experiment [1] is greater than 128 µM; in experiment [3], 92 µM (≈ 36 µg/mL). In addition, the inhibition at 100 µM in experiment [2] is 87%. Further, the IC50 in the experiment with Vero is greater than 128 µM.
